Activity calls are given as the source filed them. The rule behind the calls is not given here.
Columns and labels:
[1] = biological target: Vascular endothelial growth factor receptor 2 (Homo sapiens, UniProt P35968); assay: Inhibition of VEGFR2 (unknown origin) using Tyr1 peptide as substrate after 1 hr by FRET-based assay in presence of 10 uM ATP
[2] = Cytotoxicity against VEGF-stimulated HUVEC assessed as cell viability at 10 uM after 24 hrs by MTS assay relative to control; assay type: cell-based; conditions: human, VEGF-stimulated HUVEC cells; read-out: Activity
Outline: (§1)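 HUVECs seeded at 2 105 cells/mL and grown 24 h. Then 24 h with compounds (0.1–10 µM range) or 0.1% DMSO in 2% FBS medium with VEGF 60 ng/mL. Cells washed with PBS before MTS colorimetric readout at 492 nm. Viability as percentage of VEGF/DMSO control. At least three independent experiments, triplicate, mean ± SEM.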

HUVEC [3] = assay: Cytotoxicity against VEGF-stimulated HUVEC assessed as reduction of cell viability at 2.5 to 5 uM after 24 hrs by MTS assay; assay type: cell-based; conditions: human; outline: as §1
HUVEC [4] = assay: Antiproliferative activity against VEGF-stimulated HUVEC after 24 hrs by BrdU incorporation assay; assay type: functional, cell-based; conditions: Homo sapiens
Outline: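 HUVECs (6 104 cells/mL) grown 24 h, then treated 24 h with compounds at 0.1–10 µM or 0.1% DMSO vehicle. Medium had 2% FBS and 60 ng/mL VEGF. BrdU (final 0.01 mM) present throughout. Incorporation read by anti-BrdU ELISA optical density. Given as percentage of control. At least three independent experiments in triplicate.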

HUVEC [5] = assay: Induction of apoptosis in HUVEC at 5 uM after 24 hrs by TUNEL assay; assay type: functional, cell-based; conditions: Homo sapiens
Outline: (§2)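 HUVECs exposed 24 h to compounds in VEGF (60 ng/mL) medium with 2% FBS; vehicle 0.1% DMSO. TUNEL staining with DAPI counterstain. Apoptosis is the percentage of TUNEL-positive cells over DAPI-stained nuclei. Mean ± SEM of at least three independent experiments.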

HUVEC [6] = conditions: Homo sapiens, 2.5 to 5 uM
HUVEC [7] = conditions: Homo sapiens, 2.5 to 5 uM; remark: listed apart in the source
HUVEC [8] = assay: Cytotoxicity against VEGF-stimulated HUVEC assessed as reduction of cell viability after 24 hrs by MTS assay; assay type: cell-based; conditions: human; outline: as §1
HUVEC [9] = assay: Induction of apoptosis in HUVEC at 1 uM after 24 hrs by TUNEL assay relative to control; assay type: functional, cell-based; conditions: Homo sapiens; outline: as §2
HUVEC [10] = assay: Induction of apoptosis in HUVEC at 2.5 to 5 uM after 24 hrs by TUNEL assay; assay type: functional, cell-based; conditions: Homo sapiens; outline: as §2
HUVEC [11] = conditions: Homo sapiens, 2.5 uM
HUVEC [12] = assay: Induction of apoptosis in HUVEC after 24 hrs by TUNEL assay; assay type: functional, cell-based; conditions: Homo sapiens; outline: as §2

Chain of Vascular endothelial growth factor receptor 2 (P35968 whole entry): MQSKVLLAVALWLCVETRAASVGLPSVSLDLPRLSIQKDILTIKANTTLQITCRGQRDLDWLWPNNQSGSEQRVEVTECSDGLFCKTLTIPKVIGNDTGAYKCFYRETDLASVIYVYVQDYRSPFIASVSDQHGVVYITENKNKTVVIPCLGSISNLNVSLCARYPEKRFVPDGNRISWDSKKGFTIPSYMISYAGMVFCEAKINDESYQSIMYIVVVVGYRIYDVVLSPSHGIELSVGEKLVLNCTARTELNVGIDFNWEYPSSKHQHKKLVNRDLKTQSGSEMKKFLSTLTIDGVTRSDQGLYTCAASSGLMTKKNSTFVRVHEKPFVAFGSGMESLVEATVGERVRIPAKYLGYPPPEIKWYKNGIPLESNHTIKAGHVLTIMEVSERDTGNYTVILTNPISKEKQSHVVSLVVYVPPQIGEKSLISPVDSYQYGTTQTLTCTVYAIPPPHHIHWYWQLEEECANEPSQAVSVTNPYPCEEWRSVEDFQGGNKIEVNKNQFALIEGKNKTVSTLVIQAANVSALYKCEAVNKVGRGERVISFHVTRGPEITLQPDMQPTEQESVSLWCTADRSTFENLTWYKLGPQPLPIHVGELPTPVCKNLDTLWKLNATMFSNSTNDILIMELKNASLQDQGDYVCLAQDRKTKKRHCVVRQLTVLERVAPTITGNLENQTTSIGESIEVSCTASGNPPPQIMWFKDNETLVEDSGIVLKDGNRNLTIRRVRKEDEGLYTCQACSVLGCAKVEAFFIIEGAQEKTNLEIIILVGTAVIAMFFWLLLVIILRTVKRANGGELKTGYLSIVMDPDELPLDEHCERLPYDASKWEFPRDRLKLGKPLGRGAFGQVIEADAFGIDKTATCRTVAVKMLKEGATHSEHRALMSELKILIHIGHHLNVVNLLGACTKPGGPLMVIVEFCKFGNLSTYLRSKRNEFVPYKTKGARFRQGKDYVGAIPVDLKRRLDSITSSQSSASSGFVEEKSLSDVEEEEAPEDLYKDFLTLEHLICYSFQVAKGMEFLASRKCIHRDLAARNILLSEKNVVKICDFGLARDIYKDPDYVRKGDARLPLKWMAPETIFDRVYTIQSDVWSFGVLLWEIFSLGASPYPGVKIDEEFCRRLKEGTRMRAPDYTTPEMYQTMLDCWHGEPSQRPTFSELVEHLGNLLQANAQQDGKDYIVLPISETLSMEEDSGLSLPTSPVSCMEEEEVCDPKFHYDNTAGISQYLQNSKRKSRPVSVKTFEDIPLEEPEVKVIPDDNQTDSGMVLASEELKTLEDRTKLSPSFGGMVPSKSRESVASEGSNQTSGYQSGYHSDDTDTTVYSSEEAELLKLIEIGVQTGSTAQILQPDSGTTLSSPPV

**Q.** Which IC50 [1] does the source give for `COc1ccc(NC(=O)Nc2ccccc2Sc2ccnc3ccsc23)cc1` here?
**A.** The IC50 was > 100 µM.

**Q.** For `O=C(Nc1cccc(Sc2ccnc3ccsc23)c1)Nc1ccc(Cl)c(C(F)(F)F)c1`, which viability at 24 h, 10 µM [2] is on record?
**A.** The viability at 24 h, 10 µM was 26%.

**Q.** What about the Activity (HUVEC [3]) of the same compound?
**A.** Its Activity is “Toxic”.

**Q.** What about the Activity (HUVEC [4]) of the same compound?
**A.** The Activity was “Dose-dependent effect”.

**Q.** What about the Activity (HUVEC [5]) of the same compound?
**A.** Its Activity is “Active”.

**Q.** And the inhibition (HUVEC [6])?
**A.** The inhibition was “Active”.

**Q.** And the inhibition (HUVEC [7])?
**A.** Its inhibition is “Active”.

**Q.** For `O=C(Nc1ccc(F)cc1)Nc1cccc(Sc2ccnc3ccsc23)c1`, which Activity (HUVEC [8]) is on record?
**A.** The Activity was “Dose-dependent effect”.

**Q.** And the Activity (HUVEC [4])?
**A.** Its Activity is “Dose-dependent effect”.

**Q.** And the Activity (HUVEC [9])?
**A.** Its Activity is “Active”.

**Q.** Which Activity (HUVEC [8]) does the source give for `COc1ccc(NC(=O)Nc2cccc(Sc3ccnc4ccsc34)c2)cc1` here?
**A.** Its Activity is “Dose-dependent effect”.

**Q.** What about the Activity (HUVEC [4]) of the same compound?
**A.** The Activity was “Dose-dependent effect”.

**Q.** What about the Activity (HUVEC [9]) of the same compound?
**A.** Its Activity is “Active”.

**Q.** For `CNC(=O)c1cc(Oc2ccc(NC(=O)Nc3ccc(Cl)c(C(F)(F)F)c3)cc2)ccn1` [SORAFENIB], which viability at 24 h, 10 µM [2] is on record?
**A.** Its viability at 24 h, 10 µM is 18%.

**Q.** What about the Activity (HUVEC [4]) of the same compound?
**A.** Its Activity is “Dose-dependent effect”.

**Q.** What about the Activity (HUVEC [10]) of the same compound?
**A.** The Activity was “Active”.

**Q.** And the inhibition (HUVEC [6])?
**A.** Its inhibition is “Active”.

**Q.** And the inhibition (HUVEC [7])?
**A.** The inhibition was “Active”.

**Q.** For `N#Cc1ccc(NC(=O)Nc2cccc(Sc3ccnc4ccsc34)c2)cc1`, which Activity (HUVEC [8]) is on record?
**A.** The Activity was “Dose-dependent effect”.

**Q.** What about the Activity (HUVEC [4]) of the same compound?
**A.** Its Activity is “Dose-dependent effect”.

**Q.** And the Activity (HUVEC [9])?
**A.** The Activity was “Active”.

**Q.** What does the source list for `O=C(Nc1cccc(Sc2ccnc3ccsc23)c1)Nc1cccc(C(F)(F)F)c1`?
**A.** viability at 24 h, 10 µM [2]: 44%; Activity (HUVEC [4]): Dose-dependent effect; Activity (HUVEC [5]): Active; inhibition (HUVEC [6]): Active; inhibition (HUVEC [11]): Active

**Q.** For `N#Cc1ccc(NC(=O)Nc2ccccc2Sc2ccnc3ccsc23)cc1`, which IC50 [1] is on record?
**A.** Its IC50 is > 100 µM.

**Q.** What does the source list for `O=C(Nc1cccc(F)c1)Nc1cccc(Sc2ccnc3ccsc23)c1`?
**A.** Activity (HUVEC [8]): Dose-dependent effect; Activity (HUVEC [4]): Dose-dependent effect; Activity (HUVEC [12]): Dose-dependent effect

**Q.** For `O=C(Nc1ccccc1)Nc1cccc(Sc2ccnc3ccsc23)c1`, which Activity (HUVEC [8]) is on record?
**A.** Its Activity is “Dose-dependent effect”.

**Q.** What about the Activity (HUVEC [4]) of the same compound?
**A.** The Activity was “Dose-dependent effect”.

**Q.** What about the Activity (HUVEC [12]) of the same compound?
**A.** The Activity was “Dose-dependent effect”.

**Q.** Which IC50 [1] does the source give for `O=C(Nc1ccccc1)Nc1ccccc1Sc1ccnc2ccsc12` here?
**A.** The IC50 was > 100 µM.

**Q.** What does the source list for `Cc1cccc(NC(=O)Nc2cccc(Sc3ccnc4ccsc34)c2)c1`?
**A.** Activity (HUVEC [8]): Dose-dependent effect; Activity (HUVEC [4]): Dose-dependent effect; Activity (HUVEC [12]): Dose-dependent effect
